# NF-kB neuron act – raises NF-kB expression in human neuronal cells | NF-kB reporter expression; active compounds read high | fold change at 12.5 µM | hit rate 1.6% among 190,000 | AID 1239; in the data active = fold change above about 3.3
# STAT3 blocker – reduces IL-6 driven STAT3 reporter signal; U3A cells, IL-6 STAT3-luciferase reporter, luminescence; host cell line lacks STAT1; hit rate 0.89% among 190,000; AID 862; inhibition, % at 5.5 µM;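 active = inhibition above the mean inhibition across all screened compounds plus 3 SD, cut at about 44% in these data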;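 note: 0% = DMSO only wells and 100% = 100 µM nifuroxazide control wells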
# STAT1 act-1 – increases IFN-gamma driven STAT1 reporter signal; hit rate 2.6% among 200,000; NIH 3T3 STAT1-luciferase reporter, luminescence; 100% = IFN-gamma alone, no compound; activation (% of control), % at 5.5 µM; AID 932;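 active = activation above the screen-wide mean activation plus 3 SD, cut at about 130% in these data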;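 note: raw ratio to IFN-gamma control signal so 100% means no change and 0% no light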
# STAT1 inh – reduces IFN-gamma driven STAT1 reporter signal. NIH 3T3 STAT1-luciferase reporter, luminescence. inhibition, % at 5.5 µM. hit rate 0.35% among 200,000;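 active = inhibition above a set limit, the mean inhibition across all tested compounds plus 3 SD, cut at about 34% in these data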;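 note: 0% = IFN-gamma with DMSO and 100% = IFN-gamma with 300 µM nifuroxazide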
# APP 5'UTR act – activates APP 5'UTR luciferase reporter; SH-SY5Y APP 5'UTR luciferase reporter, luminescence; zero percent = DMSO vehicle wells; activation, % at 2 µM; hit rate 1% among 190,000; AID 1276;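 active = activation above a set limit, based on mean plus 3 SD of controls, cut at about 140% in these data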
# STAT3 act-1 – activators of IL-6 induced STAT3 signaling. U3A cells, IL-6 STAT3-luciferase reporter, luminescence; 100% = signal with IL-6 EC80 alone. activation (% of control), % at 5.6 µM. hit rate 0.91% among 190,000;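 active = activation above the screen-wide mean of compound activation plus 3 SD, cut at about 130% in these data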;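 note: 0% = background luminescence of wells with medium and substrate only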
#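 Material: STAT1-lacking human U3A cells, STAT3 luciferase reporter | Benchmarks: IL-6-only wells as 100% reference | Probe or stimulus: IL-6 (33 ng/mL) | Timing: Compound 1 h, then IL-6 6 h at 37 °C | Detection: Luminescence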
# STAT3 act-2 – confirmation of STAT3 signaling activators; shares compounds with STAT3 act-1; U3A STAT3-luciferase reporter, IL-6 potentiation, luminescence; U3A cells lack STAT1; 100 means same as IL-6 alone; potentiation (% of control), % at 5.7 µM; hit rate 64% among 1,200; AID 1267;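 active = percent activation of the STAT3 luciferase reporter above a set limit taken from the earlier primary screen, cut at about 130% in these data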;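 note: 0% = background signal of medium plus substrate and 100% = median of IL-6 with DMSO wells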
# NFkB act 2 – activates NF-kappaB, counter-screen to STAT3 activators. shares compounds with STAT3 act-1. hit rate 11% among 1,200. AID 1309. human cells, NF-kappaB reporter activation. activation (% of control), % at 5.7 µM; in the data active = activation above about 120%;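 note: reporter induced by TNF-alpha stimulation; 100% = median of stimulated DMSO wells and 0% = no signal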
# STAT1 act-2 – STAT1 activation in STAT3 activator counter-screen | activation (% of control), % at 5.7 µM | shares compounds with STAT3 act-1 | hit rate 13% among 1,200 | AID 1318 | NIH 3T3 STAT1-luciferase reporter, IFN-gamma, luminescence;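 active = activation above the solvent-only control well mean plus 3 SD, set per screening run, cut at about 120% in these data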;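 note: 100% = IFN-gamma with DMSO median signal so 100% means no change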
# An asterisk follows results filed as active; · = no result shown. The list is not random: actives were taken first. Their share in the collection is about 4.9%.
SMILES,NF-kB neuron act,STAT3 blocker,STAT1 act-1,STAT1 inh,APP 5'UTR act,STAT3 act-1,STAT3 act-2,NFkB act 2,STAT1 act-2
NS(=O)(=O)c1ccc(CCNC(=S)Nc2ccccc2)cc1,0.9,5.2,95.9,4.6,1.7,97.5,·,·,·
COC(=O)CSc1nnc(CNC(=O)c2ccc(OC)c(OC)c2)n1C,·,15.3,96.0,2.7,14.9,90.9,·,·,·
CCCc1cc(C(=O)Nc2cc(OC)c(Cl)cc2OC)no1,1.97,-73.9,98.1,2.1,1.2,166.3*,162.5*,102.9,102.8
O=C(CSc1cccc[n+]1[O-])N1CCCCCC1,1.06,-4.0,103.9,-4.3,-0.7,104.8,·,·,·
Cc1oc2c(cc(NS(=O)(=O)c3cccs3)c3ccccc32)c1C(=O)OC(C)C,1.06,-60.3,102.5,-0.8,40.2,153.6*,131.3,107.1,107.9
Cc1cc(NC(=O)C2CC2)n(-c2nc3ccccc3s2)n1,1.47,-70.5,116.9,-19.8,-9.1,160.1*,153.9*,108.3,112.3
O=C(O)C(=O)/C(=C\c1cccc2ccccc12)c1ccc2ccccc2n1,1.1,-29.2,90.8,8.3,-0.4,125.6,·,·,·
COC(=O)c1cccc(C(=O)Nc2cnc3ccccc3c2)n1,0.87,-92.9,109.8,-10.8,0.5,183.3*,162.4*,111.5,122.2*
COc1ccc2cc(CO)c(Cl)nc2c1,1.78,1.4,113.8,-14.6,-1.4,98.7,·,·,·
Cc1cc(/C=N/NC(N)=S)c(C)n1-c1cccc(Cl)c1,1.15,10.8,99.4,-0.8,-8.1,97.3,·,·,·
COc1cc(COCC(O)CN2CCc3ccccc3C2)cc(OC)c1OC (centres undefined),0.97,12.1,103.2,-3.3,22.1,97.2,·,·,·
COc1ccc(N=c2oc3ccc(OC)cc3cc2-c2nc3ccccc3[nH]2)cc1,2.63,-46.4,127.1,-29.5,4.5,142.7*,125.2,116.4,119.4
COc1ccc(-n2c(N)c(-c3nc4ccccc4n3C)sc2=S)cc1,1.22,-55.2,99.5,0.6,16.4,147.9*,172.6*,106.0,109.9
COc1ccc(O)c(-c2cc(-c3cccs3)[nH]n2)c1,2.34,-44.8,114.6,-16.0,50.5,144.1*,127.9,113.0,104.8
Cc1cc(C(=O)CSc2nncs2)c(C)n1-c1c(C)n(C)n(-c2ccccc2)c1=O,1.17,12.8,107.1,-7.8,-4.9,96.5,·,·,·
Cc1nc2cc(-c3cccc(F)c3)nn2c(N2CCN(C(=O)c3ccco3)CC2)c1C,1.99,-48.6,97.5,2.7,15.2,136.7*,119.6,113.7,90.9
O=C(CSc1nnc2c3ccccc3c3ccccc3c2n1)Nc1ccccc1,1.71,-54.8,88.3,13.0,1.3,157.7*,162.0*,105.3,92.4
COC(=O)[C@@]1(Cc2ccc(OC)cc2)[C@H]2c3cc(C(=O)N4CCCC4)n(CCc4c[nH]c5ccc(O)cc45)c3C[C@H]2CN1C(=O)c1ccccc1,0.77,-6.2,103.1,-3.5,11.4,102.8,·,·,·
O=C(CCCOc1ccc(Cl)cc1)N1CCCCC1,1.8,2.3,103.1,-10.5,10.1,99.1,·,·,·
O=C(O)CCCCCN1C(=O)C(O)=C(C(=O)/C=C/c2ccccc2)C1c1ccccc1[N+](=O)[O-] (centres undefined),0.97,-44.3,89.9,9.1,12.4,140.1*,145.1*,107.0,94.0
O=C(Cc1c[nH]c2ccccc12)OCC(=O)c1ccccc1,1.27,-35.8,103.1,-3.5,-16.1,136.2*,132.4,104.4,93.2
O=C(Cc1ccc(-n2c(=O)[nH]c3ccsc3c2=O)cc1)NCc1cccnc1,1.1,4.4,100.2,-0.2,2.6,98.8,·,·,·
Cc1ccc(C)c2sc(N)nc12,1.24,14.8,93.7,5.0,9.8,89.3,·,·,·
COc1ccc(NC(=O)/C=C/c2ccco2)cn1,2.28,8.0,125.6,-27.2,68.7,93.5,·,·,·
CCOC(=O)Nc1ccc2c(C)cc(=O)oc2c1,2.39,10.4,109.5,-10.2,37.3,94.3,·,·,·
SMILES,NF-kB neuron act,STAT3 blocker,STAT1 act-1,STAT1 inh,APP 5'UTR act,STAT3 act-1,STAT3 act-2,NFkB act 2,STAT1 act-2
Fc1cccc(Cl)c1/C=N/Nc1ccccn1,1.8,-41.5,128.0,-30.5,18.4,138.0*,143.9*,113.3,126.7*
Cc1ccc(-c2cc(-c3ccccc3[N+](=O)[O-])[nH]n2)c(O)c1,4.01*,-37.5,97.7,2.5,131.6,141.7*,135.7*,131.1*,94.5
CCOc1ccc2oc(C(=O)NCC(C)(C)CN(C)C)c(C)c2c1,1.1,-5.9,105.4,-6.2,-14.2,108.3,·,·,·
CCc1nc(C)cc(N)c1OCc1ccccc1,1.25,7.1,103.9,-4.2,11.7,98.5,·,·,·
COc1ccc(S(=O)(=O)n2[nH]c(=O)c(CCO)c2C)c([N+](=O)[O-])c1,0.88,15.2,106.6,-7.0,-2.7,94.2,·,·,·
Cn1cc(C(=O)Nc2ccc(F)c(Cl)c2)cn1,1.54,9.0,108.9,-10.1,17.4,95.5,·,·,·
FC(F)(F)c1ccc(Oc2ccc3cc(Br)ccc3c2)nc1,1.15,9.6,100.8,-0.9,0.9,93.8,·,·,·
O=c1cc(O)c2ccccc2n1Cc1ccccc1F,1.33,-34.7,95.8,4.1,10.7,137.9*,97.6,106.6,103.6
Cn1c(=O)c(-c2ccccc2)nc2ccccc21,1.16,-46.9,107.3,-4.9,9.3,141.4*,117.2,107.2,103.2
O=C(NCc1ccccn1)C(=O)Nc1ccccc1,3.15,4.6,125.0,-29.2,72.6,98.0,·,·,·
Cc1cc(C)n2nc(Nc3ccccc3)cc2n1,1.96,-62.2,83.5,18.2,27.5,157.3*,167.8*,112.5,105.4
CC(C)CC1NC(=O)N(CC(=O)N2CCCc3ccccc32)C1=O (centres undefined),1.32,-6.0,101.4,-2.2,8.5,107.0,·,·,·
Nc1cc(C(=O)O)c(Oc2ccc(Cl)cc2Cl)cc1C(=O)O,1.23,6.7,95.6,4.8,-4.7,101.7,·,·,·
NC(=O)c1ccsc1NC(=O)c1cccs1,·,14.0,123.9,-26.4,14.8,92.5,·,·,·
COCCSc1ccccc1C(=O)NCCc1ccccc1,0.97,-47.8,97.0,3.3,-7.2,137.8*,149.0*,105.7,97.2

# Assay outcomes deposited in PubChem BioAssay by several laboratories.
